Experimental data from ChEMBL document CHEMBL1649333, “In vivo efficacy of simulated human dosing regimens of prolonged-infusion doripenem against carbapenemase- producing Klebsiella pneumoniae” (2010).
Values after ≈ are worked out from the molar mass of the structure shown. Active and inactive are the calls of the source. The calls are words filed in the database; no cut-off is given here.

Key:
Klebsiella pneumoniae [1] = assay: Antimicrobial activity against Klebsiella pneumoniae isolate KPC 356 in immunocompetent mouse thigh infection model assessed as reduction in bacterial load in mouse thigh at 2 g after 24 hrs; type: functional, Thigh muscle
Summary of the method: (§1)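 Immunocompetent ICR mouse thigh model. Uranyl nitrate 5 mg/kg i.p. on day −3, no cyclophosphamide. Thighs inoculated i.m. with ~10⁸ CFU. From 2 h, s.c. doripenem regimens simulating human 1 or 2 g q8h 4-h infusions, given as three 8-h intervals; saline controls. Thighs homogenized in saline and plated at 24 h; change in log₁₀ CFU relative to 0-h untreated mice.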

Klebsiella pneumoniae [2] = assay: Antimicrobial activity against Klebsiella pneumoniae isolate KPC 353 by Etest; type: functional
Summary of the method: (§2)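 Etest on each clinical isolate, run in triplicate and read per the manufacturer's instructions; the modal MIC is reported. Quality control strain P. aeruginosa ATCC 27853. Isolates stored at −80°C in double-strength skim milk and subcultured twice on Trypticase soy agar with 5% sheep blood at 35°C before testing.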

Klebsiella pneumoniae [3] = assay: Antimicrobial activity against Klebsiella pneumoniae isolate KPC 361 in immunocompromized mouse thigh infection model assessed as reduction in bacterial load in mouse thigh at 2 g after 24 hrs; type: functional, organism-based; details: Thigh muscle
Summary of the method: (§3)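 Neutropenic murine thigh model. Cyclophosphamide 150 and 100 mg/kg i.p. at 4 and 1 days pre-inoculation. Uranyl nitrate 5 mg/kg i.p. at day −3 for renal impairment. Each thigh injected i.m. with ~10⁶ CFU/ml, 0.1 ml. At 2 h, s.c. doripenem regimens simulating human fT>MIC for 1 or 2 g q8h 4-h infusion; saline controls. Thighs plated at 24 h; Δlog₁₀ CFU vs 0-h controls; stasis <1 log change.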

Klebsiella pneumoniae [4] = assay: Antimicrobial activity against Klebsiella pneumoniae isolate KPC 357 in immunocompromized mouse thigh infection model assessed as decrease in bacterial density in mouse thigh at 1 g after 24 hrs; type: functional, Thigh muscle; summary of the method: as §3
Klebsiella pneumoniae [5] = assay: Antimicrobial activity against Klebsiella pneumoniae isolate KPC 356 by Etest; type: functional; summary of the method: as §2
Klebsiella pneumoniae [6] = assay: Antimicrobial activity against Klebsiella pneumoniae isolate KPC 354 in immunocompetent mouse thigh infection model assessed as reduction in bacterial load in mouse thigh at 1 g after 24 hrs; type: functional, Thigh muscle; summary of the method: as §1
Klebsiella pneumoniae [7] = assay: Antimicrobial activity against Klebsiella pneumoniae isolate KPC 354 in immunocompetent mouse thigh infection model assessed as reduction in bacterial load in mouse thigh at 2 g after 24 hrs; type: functional, Thigh muscle; summary of the method: as §1
[8] = fT>MIC in Klebsiella pneumoniae isolate KPC 357 infected in human at 2 g administered as 4 hrs infusion every 8 hrs; type: functional
Klebsiella pneumoniae [9] = assay: Antimicrobial activity against Klebsiella pneumoniae isolate KPC 354 by broth microdilution method; type: functional
Summary of the method: (§4)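 MIC by CLSI broth microdilution, triplicate determinations, modal value reported. QC strain P. aeruginosa 27853. Isolates kept frozen at −80°C in skim milk and subcultured twice on blood agar (TSA + 5% sheep blood) at 35°C before use.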

[10] = fT>MIC in Klebsiella pneumoniae isolate KPC 353 infected in human at 1 g administered as 4 hrs infusion every 8 hrs; type: functional
Klebsiella pneumoniae [11] = assay: Antimicrobial activity against Klebsiella pneumoniae isolate KPC 356 in immunocompromized mouse thigh infection model assessed as decrease in bacterial density in mouse thigh at 1 g after 24 hrs; type: functional, Thigh muscle; summary of the method: as §3
Klebsiella pneumoniae [12] = assay: Antimicrobial activity against Klebsiella pneumoniae isolate KPC 356 in immunocompetent mouse thigh infection model assessed as reduction in bacterial load in mouse thigh at 1 g after 24 hrs; type: functional, Thigh muscle; summary of the method: as §1
[13] = fT>MIC in Klebsiella pneumoniae isolate KPC 361 infected in human at 2 g administered as 4 hrs infusion every 8 hrs; type: functional
Klebsiella pneumoniae [14] = assay: Antimicrobial activity against Klebsiella pneumoniae isolate KPC 361 by broth microdilution method; type: functional; summary of the method: as §4
Klebsiella pneumoniae [15] = assay: Antimicrobial activity against Klebsiella pneumoniae isolate KPC 359 by Etest; type: functional; summary of the method: as §2
[16] = fT>MIC in Klebsiella pneumoniae isolate KPC 359 infected in human at 2 g administered as 4 hrs infusion every 8 hrs; type: functional
[17] = fT>MIC in Klebsiella pneumoniae isolate KPC 357 infected in human at 1 g administered as 4 hrs infusion every 8 hrs; type: functional
Klebsiella pneumoniae [18] = assay: Antimicrobial activity against Klebsiella pneumoniae isolate KPC 353 in immunocompromized mouse thigh infection model assessed as decrease in bacterial density in mouse thigh at 1 g after 24 hrs; type: functional, Thigh muscle; summary of the method: as §3
[19] = fT>MIC in Klebsiella pneumoniae isolate KPC 356 infected in human at 2 g administered as 4 hrs infusion every 8 hrs; type: functional
Klebsiella pneumoniae [20] = assay: Antimicrobial activity against Klebsiella pneumoniae isolate KPC 357 by Etest; type: functional; summary of the method: as §2
Klebsiella pneumoniae [21] = assay: Antimicrobial activity against Klebsiella pneumoniae isolate KPC 354 by Etest; type: functional; summary of the method: as §2
Klebsiella pneumoniae [22] = assay: Antimicrobial activity against Klebsiella pneumoniae isolate KPC 360 by broth microdilution method; type: functional
Summary of the method: (§5)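 Clinical KPC-producing isolate, stored at −80°C in double-strength skim milk, subcultured twice on Trypticase soy agar with 5% sheep blood at 35°C. MIC by broth microdilution per CLSI methods, run in triplicate, modal MIC reported; quality control strain PSA 27853 included.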

Klebsiella pneumoniae [23] = assay: Bacteriostatic activity against Klebsiella pneumoniae isolate KPC 359 in immunocompromized mouse thigh infection model at 2 g after 24 hrs; type: functional, organism-based; details: Thigh muscle; summary of the method: as §3
Klebsiella pneumoniae [24] = assay: Antimicrobial activity against Klebsiella pneumoniae isolate KPC 357 by broth microdilution method; type: functional; summary of the method: as §4
Klebsiella pneumoniae [25] = assay: Antimicrobial activity against Klebsiella pneumoniae isolate KPC 359 by broth microdilution method; type: functional; summary of the method: as §5
Klebsiella pneumoniae [26] = assay: Antimicrobial activity against Klebsiella pneumoniae isolate KPC 354 in immunocompromized mouse thigh infection model assessed as decrease in bacterial density in mouse thigh at 1 g after 24 hrs; type: functional, Thigh muscle; summary of the method: as §3
Klebsiella pneumoniae [27] = assay: Antimicrobial activity against Klebsiella pneumoniae isolate KPC 359 in immunocompetent mouse thigh infection model assessed as reduction in bacterial load in mouse thigh at 2 g after 24 hrs; type: functional, Thigh muscle; summary of the method: as §1
Klebsiella pneumoniae [28] = assay: Antimicrobial activity against Klebsiella pneumoniae isolate KPC 361 by Etest; type: functional; summary of the method: as §2
[29] = fT>MIC in Klebsiella pneumoniae isolate KPC 354 infected in human at 1 g administered as 4 hrs infusion every 8 hrs; type: functional
[30] = fT>MIC in Klebsiella pneumoniae isolate KPC 360 infected in human at 2 g administered as 4 hrs infusion every 8 hrs; type: functional
Klebsiella pneumoniae [31] = assay: Antimicrobial activity against Klebsiella pneumoniae isolate KPC 360 by Etest; type: functional
Summary of the method: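 Clinical KPC-producing isolate stored at −80°C in double-strength skim milk and subcultured twice on blood agar (5% sheep blood) at 35°C before testing. Etest strip MIC read per manufacturer's interpretation, run in triplicate, modal value reported; quality control strain PSA 27853 included.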

[32] = fT>MIC in Klebsiella pneumoniae isolate KPC 360 infected in human at 1 g administered as 4 hrs infusion every 8 hrs; type: functional
[33] = fT>MIC in Klebsiella pneumoniae isolate KPC 356 infected in human at 1 g administered as 4 hrs infusion every 8 hrs; type: functional
[34] = fT>MIC in Klebsiella pneumoniae isolate KPC 353 infected in human at 2 g administered as 4 hrs infusion every 8 hrs; type: functional
Klebsiella pneumoniae [35] = assay: Antimicrobial activity against Klebsiella pneumoniae isolate KPC 356 by broth microdilution method; type: functional; summary of the method: as §4
[36] = fT>MIC in Klebsiella pneumoniae isolate KPC 359 infected in human at 1 g administered as 4 hrs infusion every 8 hrs; type: functional
Klebsiella pneumoniae [37] = assay: Antimicrobial activity against Klebsiella pneumoniae isolate KPC 353 by broth microdilution method; type: functional; summary of the method: as §4
[38] = fT>MIC in Klebsiella pneumoniae isolate KPC 361 infected in human at 1 g administered as 4 hrs infusion every 8 hrs; type: functional
Klebsiella pneumoniae [39] = assay: Antimicrobial activity against Klebsiella pneumoniae isolate KPC 361 in immunocompromized mouse thigh infection model assessed as reduction in bacterial load in mouse thigh at 1 g after 24 hrs; type: functional, organism-based; details: Thigh muscle; summary of the method: as §3
[40] = fT>MIC in Klebsiella pneumoniae isolate KPC 354 infected in human at 2 g administered as 4 hrs infusion every 8 hrs; type: functional
Klebsiella pneumoniae [41] = assay: Antimicrobial activity against Klebsiella pneumoniae; type: functional

## C[C@@H](O)[C@H]1C(=O)N2C(C(=O)O)=C(S[C@@H]3CN[C@H](CNS(N)(=O)=O)C3)[C@H](C)[C@H]12 [DORIPENEM]
Klebsiella pneumoniae [1]
  log10cfu: 1
Klebsiella pneumoniae [2]
  MIC: 3 mg/L (≈ 7.13 µM)
Klebsiella pneumoniae [3]
  Activity: inactive
Klebsiella pneumoniae [4]
  log10cfu: 0.02
Klebsiella pneumoniae [5]
  MIC: 12 mg/L (≈ 28.5 µM)
Klebsiella pneumoniae [6]
  log10cfu: 1
Klebsiella pneumoniae [7]
  log10cfu: 1
[8]
  fT>MIC: 70%
Klebsiella pneumoniae [9]
  MIC: 4 mg/L (≈ 9.51 µM)
[10]
  fT>MIC: 70%
Klebsiella pneumoniae [11]
  log10cfu: 0.02
Klebsiella pneumoniae [12]
  log10cfu: 1
[13]
  fT>MIC: 0%
Klebsiella pneumoniae [14]
  MIC: 32 mg/L (≈ 76.1 µM)
Klebsiella pneumoniae [15]
  MIC: > 32 mg/L
[16]
  fT>MIC: 52.5%
[17]
  fT>MIC: 52.5%
Klebsiella pneumoniae [18]
  log10cfu: 0.02
[19]
  fT>MIC: 70%
Klebsiella pneumoniae [20]
  MIC: 6 mg/L (≈ 14.3 µM)
Klebsiella pneumoniae [21]
  MIC: 4 mg/L (≈ 9.51 µM)
Klebsiella pneumoniae [22]
  MIC: 16 mg/L (≈ 38 µM)
Klebsiella pneumoniae [23]
  Activity: Active
Klebsiella pneumoniae [24]
  MIC: 8 mg/L (≈ 19 µM)
Klebsiella pneumoniae [25]
  MIC: 16 mg/L (≈ 38 µM)
Klebsiella pneumoniae [26]
  log10cfu: 0.02
Klebsiella pneumoniae [27]
  log10cfu: 1
Klebsiella pneumoniae [28]
  MIC: > 32 mg/L
[29]
  fT>MIC: 70%
[30]
  fT>MIC: 52.5%
Klebsiella pneumoniae [31]
  MIC: 16 mg/L (≈ 38 µM)
[32]
  fT>MIC: 0%
[33]
  fT>MIC: 52.5%
[34]
  fT>MIC: 82.5%
Klebsiella pneumoniae [35]
  MIC: 8 mg/L (≈ 19 µM)
[36]
  fT>MIC: 0%
Klebsiella pneumoniae [37]
  MIC: 4 mg/L (≈ 9.51 µM)
[38]
  fT>MIC: 0%
Klebsiella pneumoniae [39]
  Activity: inactive
[40]
  fT>MIC: 82.5%

## C[C@@H](O)[C@H]1C(=O)N2C(C(=O)O)=C(S[C@@H]3CN[C@H](C(=O)N(C)C)C3)[C@H](C)[C@H]12 [MEROPENEM]
Klebsiella pneumoniae [41]
  MIC: 2 mg/L (≈ 5.22 µM)
